Data as given in ChEMBL document CHEMBL4321802, “Antioxidant-Conjugated 1,2,4-Triazolo[4,3-a]pyrazin-3-one Derivatives: Highly Potent and Selective Human A2A Adenosine Receptor Antagonists Possessing Protective Efficacy in Neuropathic Pain” (J Med Chem, 2019).
Calls of active or inactive are those of the source.

Experiments:
Adenosine receptor A2b = target: T1, Adenosine receptor A2b (Homo sapiens, UniProt P29275); experiment: Antagonist activity at human adenosine A2B receptor expressed in CHO cells assessed as inhibition of NECA-stimulated adenylyl cyclase activity by Glo-sensor cAMP assay; format: functional, cell-based
T1 sequence (P29275 whole entry): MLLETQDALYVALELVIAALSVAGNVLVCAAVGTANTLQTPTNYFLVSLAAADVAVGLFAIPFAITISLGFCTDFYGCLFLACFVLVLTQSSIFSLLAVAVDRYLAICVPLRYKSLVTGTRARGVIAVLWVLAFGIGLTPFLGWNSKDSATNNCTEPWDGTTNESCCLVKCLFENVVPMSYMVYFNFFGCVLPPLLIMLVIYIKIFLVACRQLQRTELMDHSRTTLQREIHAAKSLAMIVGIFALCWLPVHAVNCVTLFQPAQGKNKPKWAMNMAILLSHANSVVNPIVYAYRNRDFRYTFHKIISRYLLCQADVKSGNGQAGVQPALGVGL
Procedure, shortened: (§1)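 CHO cells stably expressing hA2A or hA2B AR and transiently the GloSensor cAMP biosensor. Cells were equilibrated 2 h at rt in CO2-independent medium with 3% v/v GloSensor reagent and 10% FBS. Compounds at graded concentrations were tested against NECA-induced cAMP rise; luminescence as % of maximal RLU. IC50 from nonlinear regression. Three to five runs in triplicate, mean ± S.E.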

Adenosine receptor A2a [1] = target: T2, Adenosine receptor A2a (Homo sapiens, UniProt P29274); experiment: Displacement of [3H]NECA from human adenosine A2A receptor expressed in CHO cell membranes by radioligand competition assay
Adenosine receptor A3 = target: T3, Adenosine receptor A3 (Homo sapiens, UniProt P0DMS8); experiment: Displacement of [3H]HEMADO from human adenosine A3 receptor expressed in CHO cell membranes by radioligand competition assay
T3 sequence (P0DMS8 whole entry): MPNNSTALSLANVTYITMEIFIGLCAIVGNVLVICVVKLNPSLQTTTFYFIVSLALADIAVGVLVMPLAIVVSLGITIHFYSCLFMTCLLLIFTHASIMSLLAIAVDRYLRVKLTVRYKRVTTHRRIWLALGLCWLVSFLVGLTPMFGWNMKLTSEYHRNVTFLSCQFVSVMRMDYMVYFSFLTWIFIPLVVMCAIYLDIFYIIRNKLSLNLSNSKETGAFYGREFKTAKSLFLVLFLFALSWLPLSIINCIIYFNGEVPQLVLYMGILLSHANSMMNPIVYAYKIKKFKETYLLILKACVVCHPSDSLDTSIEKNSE
Procedure, shortened: (§2)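 Membranes from stably transfected CHO cells were made by 1000 g, then 100 000g spins. hA1 used 1.0 nM [³H]CCPA in 50 mM Tris/HCl pH 7.4. hA3 used 1.0 nM [³H]HEMADO in 50 mM Tris/HCl, 10 mM MgCl2, 1 mM EDTA, pH 8.25. Ki from competition curves, each concentration tested three to five times in triplicate, mean ± S.E.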

Adenosine receptor A1 = target: T4, Adenosine receptor A1 (Homo sapiens, UniProt P30542); experiment: Displacement of [3H]CCPA from human adenosine A1 receptor expressed in CHO cell membranes by radioligand competition assay; procedure, shortened: as §2
T4 sequence (P30542 whole entry): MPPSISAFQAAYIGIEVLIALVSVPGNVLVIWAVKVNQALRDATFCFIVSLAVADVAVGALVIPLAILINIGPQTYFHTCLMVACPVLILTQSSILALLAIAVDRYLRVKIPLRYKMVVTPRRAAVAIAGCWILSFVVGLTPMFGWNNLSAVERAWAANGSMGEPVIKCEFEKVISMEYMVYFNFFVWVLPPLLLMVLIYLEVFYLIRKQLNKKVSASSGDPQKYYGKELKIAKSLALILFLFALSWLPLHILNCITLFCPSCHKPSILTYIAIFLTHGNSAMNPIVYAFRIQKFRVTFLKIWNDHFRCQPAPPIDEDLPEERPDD

Microglia [2] = experiment: Neuroprotective activity against 30 uM Oxaliplatin-induced neurotoxicity in Sprague-Dawley rat microglia assessed as cell viability at 10 uM incubated fro 24 hrs by MTT assay (reference value: 19.1 +/- 0.8%); format: functional
[3] = Half life in 50 mM Tris buffer; format: physicochemical
Procedure, shortened: (§3)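 Compounds incubated at 37 °C in 50 mM Tris buffer pH 7.4 or in pooled healthy-volunteer human plasma (stored -80 °C). Concentration followed over time by LC-MS/MS; t1/2 taken from the decay rate of ln(concentration) versus time. Half-lives above 240 min cannot be resolved and are given as ≥240. Ketoprofen ethyl ester served as plasma-activity reference.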

Adenosine receptor A2a [4] = target: T2, Adenosine receptor A2a; experiment: Antagonist activity at human adenosine A2A receptor expressed in CHO cells assessed as inhibition of NECA-stimulated adenylyl cyclase activity by Glo-sensor cAMP assay; format: functional, cell-based; procedure, shortened: as §1
[5] = Half life in human plasma; format: ADME, cell-free; procedure, shortened: as §3
Microglia [6] = experiment: Neuroprotective activity against 10 uM Oxaliplatin-induced neurotoxicity in Sprague-Dawley rat microglia assessed as cell viability at 10 uM incubated fro 24 hrs by MTT assay (reference value: 33.2 +/- 1.3%); format: functional
Adenosine receptor A2a [7] = target: Adenosine receptor A2a (Rattus norvegicus, UniProt P30543); experiment: Displacement of [3H]NECA from rat adenosine A2A receptor expressed in CHO cell membranes by radioligand competition assay
Microglia [8] = experiment: Antioxidant activity in Sprague-Dawley rat microglia assessed as suppression of oxaliplatin-dependent increase in superoxide dismutase-inhibitable superoxide anion generation at 10 uM incubated for 4 hrs in presence of oxaliplatin by spectrophotometry based cytochrome c assay; format: functional, cell-based
Procedure, shortened: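 Primary neonatal (P1–P3) Sprague–Dawley rat cortical microglia (95–98% Iba1-positive), grown to confluence at 5×10⁵/well. Cells incubated 4 h at 37 °C in serum-free DMEM with cytochrome c (1 mg/ml), ± 100 µM oxaliplatin, ± compounds at 10 µM. Absorbance at 550 nm, minus the value with bovine SOD (300 mU/ml). O2•− calculated with ε 2.1×10⁴ M⁻¹ cm⁻¹, as µM/mg protein/4 h. Three experiments, mean ± SEM.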

Microglia [9] = experiment: Antioxidant activity in Sprague-Dawley rat microglia assessed as suppression of oxaliplatin-induced reduction in catalase activity at 10 uM incubated for 24 hrs in presence of oxaliplatin by Amplex red dye based assay; format: functional, cell-based
Procedure, shortened: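 Primary rat microglia (5·10⁵ cells/well) exposed 24 h to oxaliplatin 10 µM ± compounds at 10 µM. Cells washed, scraped in PBS, freeze-thawed and spun 13,000×g for 10 min at 4 °C. Catalase read in the supernatant with an Amplex Red kit, normalised to BCA protein; untreated control set to 100%. Three experiments, mean ± SEM.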

Mus musculus = experiment: Analgesic activity in CD1 albino mouse model of oxaliplatin-induced neuropathy hypersensitivity assessed as increase pain threshold at 10 to 30 mg/kg, po dosed from day 14 post oxaliplatin challenge and measured after 15 to 45 mins post dose by cold plate test; format: functional, organism-based
Procedure, shortened: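 Male CD-1 mice (22–25 g) given oxaliplatin 2.4 mg kg⁻¹ i.p. in 5% glucose on days 1-2, 5-9 and 12-14; controls got vehicle. On day 14, compounds suspended in 1% carboxymethylcellulose were given once p.o. Cold plate held at 4 °C ± 1 °C; latency to first hind-paw licking/lifting recorded, 60 s cut-off. Mean ± SEM, two experimental sets; one-way ANOVA with Bonferroni.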

T2 sequence (P29274 whole entry): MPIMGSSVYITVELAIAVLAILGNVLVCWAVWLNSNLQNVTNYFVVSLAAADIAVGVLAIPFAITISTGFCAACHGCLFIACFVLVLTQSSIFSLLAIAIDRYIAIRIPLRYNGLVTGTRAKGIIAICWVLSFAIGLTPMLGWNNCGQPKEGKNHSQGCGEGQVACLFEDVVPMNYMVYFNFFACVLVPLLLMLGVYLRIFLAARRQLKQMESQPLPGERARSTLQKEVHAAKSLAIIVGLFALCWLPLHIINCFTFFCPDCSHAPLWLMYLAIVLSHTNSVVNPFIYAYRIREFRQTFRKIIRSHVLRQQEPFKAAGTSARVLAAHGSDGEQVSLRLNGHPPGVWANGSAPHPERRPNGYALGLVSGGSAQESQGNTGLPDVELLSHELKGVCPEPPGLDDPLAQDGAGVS
Adenosine receptor A2a (Rattus norvegicus, UniProt P30543), sequence (P30543 whole entry): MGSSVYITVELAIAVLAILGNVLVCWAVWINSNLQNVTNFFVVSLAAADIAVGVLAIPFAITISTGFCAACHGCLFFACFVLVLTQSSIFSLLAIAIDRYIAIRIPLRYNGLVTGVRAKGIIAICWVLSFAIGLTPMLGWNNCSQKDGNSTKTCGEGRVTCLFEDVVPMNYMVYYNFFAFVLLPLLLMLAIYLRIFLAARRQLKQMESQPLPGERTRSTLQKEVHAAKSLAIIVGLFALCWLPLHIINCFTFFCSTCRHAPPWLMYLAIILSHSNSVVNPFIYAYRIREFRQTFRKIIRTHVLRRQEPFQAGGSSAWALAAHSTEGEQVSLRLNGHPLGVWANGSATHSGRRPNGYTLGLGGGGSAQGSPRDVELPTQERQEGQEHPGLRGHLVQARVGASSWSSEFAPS

Row | Compound | IC50 (Adenosine receptor A2b) | Ki (Adenosine receptor A2a [1]) | Ki (Adenosine receptor A3) | Ki (Adenosine receptor A1) | half-life [3] | IC50 (Adenosine receptor A2a [4]) | half-life [5] | Ki (Adenosine receptor A2a [7]) | Activity (Microglia [2]) | Activity (Microglia [6]) | Activity (Microglia [8]) | Activity (Microglia [9]) | Activity (Mus musculus)
1 | COc1cc(-c2cn3c(=O)n(-c4ccccc4)nc3c(N)n2)cc(OC)c1OC | > 30 µM | 0.0035 µM | 0.214 µM | 0.055 µM |  |  |  |  |  |  |  |  | 
2 | COc1c(C(C)(C)C)cc(-c2cn3c(=O)n(-c4ccccc4)nc3c(N)n2)cc1C(C)(C)C | > 30 µM | 0.142 µM | > 30 µM | 0.108 µM |  |  |  |  |  |  |  |  | 
3 | COc1ccc(-c2cn3c(=O)n(-c4ccccc4)nc3c(N)n2)c(OC)c1 | > 30 µM | 0.0024 µM | 0.118 µM | 0.028 µM |  |  |  |  |  |  |  |  | 
4 | Nc1nc(-c2cc(O)c(O)c(O)c2)cn2c(=O)n(-c3ccccc3)nc12 | 17.3 µM | 0.0945 µM | 5.57 µM | 0.176 µM |  |  |  |  |  |  |  |  | 
5 | COc1cc(O)ccc1-c1cn2c(=O)n(-c3ccccc3)nc2c(N)n1 | > 30 µM | 0.0168 µM | 11.1 µM | 0.0297 µM |  |  |  |  |  |  |  |  | 

Continued, in another order:

Row | IC50 (Adenosine receptor A2b) | Ki (Adenosine receptor A2a [1]) | Ki (Adenosine receptor A3) | Ki (Adenosine receptor A1) | half-life [3] | IC50 (Adenosine receptor A2a [4]) | half-life [5] | Ki (Adenosine receptor A2a [7]) | Compound | Activity (Microglia [2]) | Activity (Microglia [6]) | Activity (Microglia [8]) | Activity (Microglia [9]) | Activity (Mus musculus)
6 | 9.66 µM | 0.00059 µM | 0.509 µM | 0.479 µM |  |  |  |  | NCCC(=O)Nc1ccc(-c2cn3c(=O)n(-c4ccccc4)nc3c(N)n2)cc1 |  |  |  |  | 
7 | > 30 µM | 0.0052 µM | 0.95 µM | 0.0426 µM |  |  |  |  | Nc1nc(-c2ccc(O)c(O)c2)cn2c(=O)n(-c3ccccc3)nc12 |  |  |  |  | 
8 | > 30 µM | 0.0085 µM | > 30 µM | > 30 µM | ≥ 4 h | 0.179 µM | 2.03 h |  | CC(C)(C)c1cc(-c2cn3c(=O)n(-c4ccccc4)nc3c(N)n2)ccc1O | 28.6% | 46.4% |  |  | 
9 | > 30 µM | 0.005 µM | > 30 µM | 0.0084 µM |  |  |  |  | Nc1nc(-c2ccc(NC(=O)CCCCC3CCSS3)cc2)cn2c(=O)n(-c3ccccc3)nc12 (stereo not drawn) |  |  |  |  | 
10 | > 30 µM | 0.0364 µM | > 30 µM | 1.36 µM | ≥ 4 h | 0.296 µM | 0.683 h |  | Nc1nc(-c2ccc(NC(=O)CCNC(=O)CCCCC3CCSS3)cc2)cn2c(=O)n(-c3ccccc3)nc12 (stereo not drawn) | 18.3% | 38.9% |  |  | 
11 | > 30 µM | 0.0545 µM | > 30 µM | > 30 µM | ≥ 4 h | 0.263 µM | ≥ 4 h | 0.086 µM | CC(C)(C)c1cc(C(=O)NCCC(=O)Nc2ccc(-c3cn4c(=O)n(-c5ccccc5)nc4c(N)n3)cc2)cc(C(C)(C)C)c1O | 30.6% | 43.5% | Active | Active | Active
